Laboratory results taken from ChEMBL document CHEMBL1122125, “Synthesis and in vivo antitumor activity of potential 5-fluorouracil prodrugs” (1982).

What was measured:
Type in all cases: functional
Mus musculus [1] = test: Antitumor activity was determined for median survival of mice against P-388 leukemia in mice at a dose of 150 mg/kg
Outline: (§1)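 Male B6D2F1J mice implanted ip with 10⁶ P-388 cells on day 0; test agents given ip on days 1–4 (qd × 4) in sterile saline, or in 10% Tween 80 for the lipophilic thioether. Groups of 5 treated mice, with 10–17 untreated controls per experiment. Mice weighed on days 1 and 7 to give the 7-day weight change in g and %. Survival recorded in days as median and range.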

Mus musculus [2] = test: Antitumor activity was determined for average weight on day 1 against P-388 leukemia in mice at a dose of 85 mg/kg
Outline: (§2)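 Male B6D2F1J mice, groups of 5, inoculated ip with 10⁶ P-388 cells on day 0. Drug given ip on days 1-4 (qd × 4) in sterile saline, or in 10% Tween 80 for the poorly water-soluble thioether. Average weight per mouse recorded on day 1, with reweighing on day 7 for percent weight change. Untreated control groups had 10-17 animals per experiment.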

Mus musculus [3] = test: Antitumor activity was determined for median survival of mice against P-388 leukemia in mice at a dose of 600 mg/kg; outline: as §1
Mus musculus [4] = test: Antitumor activity was determined for average 7-day weight change against P-388 leukemia in mice at a dose of 75 mg/kg
Outline: (§3)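 Male B6D2F1J mice given 10⁶ P-388 cells ip on day 0, then treated ip once daily on days 1-4 (qd × 4), 5 mice per dose group. Compounds dosed in sterile saline, except one lipophilic thioether given in 10% Tween 80. Mice weighed on days 1 and 7; mean weight per mouse on day 1 and 7-day weight change reported in g and as percent.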

Mus musculus [5] = test: Percent increase in life span against P-388 leukemia in mice was determined at a dose of 150 mg/kg; settings: P388
Outline: (§4)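 Male B6D2F1J mice, 5 per dose group, received 10⁶ P-388 cells ip on day 0. Dosing was ip qd × 4 on days 1-4 in sterile saline, or 10% Tween 80 for the butyl thioether. Median survival times of treated (T) and untreated control (C, 10-17 mice) groups were compared: %ILS = [(T/C) − 1]100. Weights taken on days 1 and 7.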

Mus musculus [6] = test: Antitumor activity was determined for median survival of mice against P-388 leukemia in mice at a dose of 75 mg/kg; outline: as §1
Mus musculus [7] = test: Antitumor activity was determined for 7-day average percent weight change against P-388 leukemia in mice at a dose of 340 mg/kg; outline: as §3
Mus musculus [8] = test: Antitumor activity was determined for 7-day average percent weight change against P-388 leukemia in mice at a dose of 680 mg/kg; outline: as §3
Mus musculus [9] = test: Antitumor activity was determined for survival range of mice against P-388 leukemia in mice at a dose of 300 mg/kg; outline: as §1
Mus musculus [10] = test: Percent increase in life span against P-388 leukemia in mice was determined at a dose of 75 mg/kg; settings: P388; outline: as §4
Mus musculus [11] = test: Antitumor activity was determined for 7-day average percent weight change against P-388 leukemia in mice at a dose of 600 mg/kg; outline: as §3
Mus musculus [12] = test: Antitumor activity was determined for survival range of mice against P-388 leukemia in mice at a dose of 680 mg/kg; outline: as §1
Mus musculus [13] = test: Antitumor activity was determined for average weight on day 1 against P-388 leukemia in mice at a dose of 340 mg/kg; outline: as §2
Mus musculus [14] = test: Percent increase in life span against P-388 leukemia in mice was determined at a dose of 170 mg/kg; settings: P388; outline: as §4
Mus musculus [15] = test: Antitumor activity was determined for average 7-day weight change against P-388 leukemia in mice at a dose of 340 mg/kg; outline: as §3
Mus musculus [16] = test: Antitumor activity was determined for average weight on day 1 against P-388 leukemia in mice at a dose 75 of mg/kg; outline: as §3
Mus musculus [17] = test: Antitumor activity was determined for median survival of mice against P-388 leukemia in mice at a dose of 300 mg/kg; outline: as §1
Mus musculus [18] = test: Antitumor activity was determined for average 7-day weight change against P-388 leukemia in mice at a dose of 600 mg/kg; outline: as §3
Mus musculus [19] = test: Antitumor activity was determined for median survival of mice against P-388 leukemia in mice at a dose of 170 mg/kg; outline: as §1
Mus musculus [20] = test: Antitumor activity was determined for 7-day average percent weight change against P-388 leukemia in mice at a dose of 85 mg/kg; outline: as §3
Mus musculus [21] = test: Antitumor activity was determined for average 7-day weight change against P-388 leukemia in mice at a dose of 300 mg/kg; outline: as §3
Mus musculus [22] = test: Antitumor activity was determined for median survival of mice against P-388 leukemia in mice at a dose of 680 mg/kg; outline: as §1
Mus musculus [23] = test: Percent increase in life span against P-388 leukemia in mice was determined at a dose of 680 mg/kg; settings: P388; outline: as §4
Mus musculus [24] = test: Antitumor activity was determined for 7-day average percent weight change against P-388 leukemia in mice at a dose of 150 mg/kg; outline: as §3
Mus musculus [25] = test: Antitumor activity was determined for average weight on day 1 against P-388 leukemia in mice at a dose 150 of mg/kg; outline: as §3
Mus musculus [26] = test: Antitumor activity was determined for 7-day average percent weight change against P-388 leukemia in mice at a dose of 300 mg/kg; outline: as §3
Mus musculus [27] = test: Antitumor activity was determined for survival range of mice against P-388 leukemia in mice at a dose of 600 mg/kg; outline: as §1
Mus musculus [28] = test: Antitumor activity was determined for average weight on day 1 against P-388 leukemia in mice at a dose of 300 mg/kg; outline: as §2
Mus musculus [29] = test: Antitumor activity was determined for survival range of mice against P-388 leukemia in mice at a dose of 340 mg/kg; outline: as §1
Mus musculus [30] = test: Antitumor activity was determined for average 7-day weight change against P-388 leukemia in mice at a dose of 85 mg/kg; outline: as §3
Mus musculus [31] = test: Antitumor activity was determined for average 7-day weight change against P-388 leukemia in mice at a dose of 150 mg/kg; outline: as §3
Mus musculus [32] = test: Antitumor activity was determined for survival range of mice against P-388 leukemia in mice at a dose of 75 mg/kg
Outline: (§5)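 Male B6D2F1J mice, 5 per dose group, implanted ip with 10⁶ P-388 leukemia cells on day 0. Drug given ip daily on days 1-4 (qd × 4) in sterile saline, or in 10% Tween 80 for the butyl thioether. Survival range recorded in days. Untreated control groups had 10-17 animals per experiment. Mice weighed on days 1 and 7.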

Mus musculus [33] = test: Antitumor activity was determined for 7-day average percent weight change against P-388 leukemia in mice at a dose of 170 mg/kg; outline: as §3
Mus musculus [34] = test: Antitumor activity was determined for average weight on day 1 against P-388 leukemia in mice at a dose of 170 mg/kg; outline: as §2
Mus musculus [35] = test: Antitumor activity was determined for survival range of mice against P-388 leukemia in mice at a dose of 85 mg/kg; outline: as §5
Mus musculus [36] = test: Antitumor activity was determined for median survival of mice against P-388 leukemia in mice at a dose of 85 mg/kg; outline: as §1
Mus musculus [37] = test: Antitumor activity was determined for average weight on day 1 against P-388 leukemia in mice at a dose of 600 mg/kg; outline: as §2

`CC[C@H]1OC(n2cc(F)c(=O)[nH]c2=O)[C@H](O)[C@@H]1O` (some centres not stated) was tested, and the Survival median (Mus musculus [1]) was 17, the Average weight (Mus musculus [2]) was 26.2 g mouse-1 and the Survival median (Mus musculus [3]) was 18. The Average weight (Mus musculus [4]) was 2 g mouse-1, the ILS at 150 mg/kg (Mus musculus [5]) was 54% and the Survival median (Mus musculus [6]) was 15. The Weight change (Mus musculus [7]) was 5%, the Weight change (Mus musculus [8]) was -5% and the Survival range (Mus musculus [9]) was 17. The ILS at 75 mg/kg (Mus musculus [10]) was 36%, the Weight change (Mus musculus [11]) was -10% and the Survival range (Mus musculus [12]) was 16. For the same compound, the Average weight (Mus musculus [13]) was 27.8 g mouse-1, the ILS at 170 mg/kg (Mus musculus [14]) was 27% and the Average weight (Mus musculus [15]) was 1.4 g mouse-1. The Average weight (Mus musculus [16]) was 21.8 g mouse-1, the Survival median (Mus musculus [17]) was 17 and the Average weight (Mus musculus [18]) was -2.4 g mouse-1. It also gave a Survival median (Mus musculus [19]) of 14, a Weight change (Mus musculus [20]) of 5% and an Average weight (Mus musculus [21]) of 0.6 g mouse-1. It also gave a Survival median (Mus musculus [22]) of 17, an ILS at 680 mg/kg (Mus musculus [23]) of 54% and a Weight change (Mus musculus [24]) of 7%. The Average weight (Mus musculus [25]) was 25.8 g mouse-1, the Weight change (Mus musculus [26]) was 3% and the Survival range (Mus musculus [27]) was 17. The Average weight (Mus musculus [28]) was 23.2 g mouse-1, the Survival range (Mus musculus [29]) was 15 and the Average weight (Mus musculus [30]) was 1.2 g mouse-1. The Average weight (Mus musculus [31]) was 1.8 g mouse-1, the Survival range (Mus musculus [32]) was 14 and the Weight change (Mus musculus [33]) was 6%. It also gave an Average weight (Mus musculus [34]) of 26.4 g mouse-1, a Survival range (Mus musculus [35]) of 13 and a Survival median (Mus musculus [36]) of 13. The Average weight (Mus musculus [37]) was 23.2 g mouse-1.
